Reference: ChEMBL document CHEMBL4627297, “Comparative reactivity analysis of small-molecule thiol surrogates” (Bioorg Med Chem, 2020)

Legend:
[1] = Solubility of the compound in pH 7.4 PBS buffer; type: physicochemical
Method in brief: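 Solubility was judged by eye as the absence of precipitation during the thiol reactivity incubations. Conditions were 250 µM fragment in PBS pH 7.4 with 5% acetonitrile, over up to 72 h.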

[2] = Drug reactivity against N-bezoyl-cysteamine in pH 7.4 PBS buffer assessed as half life at 250 uM measured up to 72 hrs by HPLC analysis; type: ADME; conditions: PBS buffer with N-benzoyl-cysteamine (thiol reactivity)
Method in brief: (§1)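 Fragment (500 µM in PBS pH 7.4 with 10% acetonitrile and 200 µM indoprofen internal standard) was mixed 1:1 with 10 mM thiol surrogate in PBS. Final concentrations were 250 µM fragment, 5 mM thiol, 100 µM indoprofen and 5% acetonitrile, giving pseudo-first-order conditions. HPLC sampling at 0, 1, 2, 4, 8, 12, 24, 48 and 72 h.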

[3] = Drug reactivity against N-acetyl-cysteine in pH 7.4 PBS buffer assessed as half life at 250 uM measured up to 72 hrs by HPLC-MS analysis; type: ADME; conditions: PBS buffer with N-acetyl-cysteine (thiol reactivity); method in brief: as §1
[4] = Drug reactivity against cysteine in pH 7.4 PBS buffer assessed as half life at 250 uM measured up to 72 hrs by HPLC-MS/MS analysis; type: ADME; conditions: PBS buffer with cysteine (thiol reactivity); method in brief: as §1
[5] = Drug reactivity against N-benzoyl-cysteine in pH 7.4 PBS buffer assessed as half life at 250 uM measured up to 72 hrs by HPLC-MS analysis; type: ADME; conditions: PBS buffer with N-benzoyl-cysteine (thiol reactivity); method in brief: as §1
[6] = Drug reactivity against N-benzoyl-glutathione in pH 7.4 PBS buffer assessed as half life at 250 uM measured up to 72 hrs by HPLC-MS/MS analysis; type: ADME; conditions: PBS buffer with N-benzoyl-glutathione (thiol reactivity); method in brief: as §1
[7] = Drug reactivity against glutathione in pH 7.4 PBS buffer assessed as half life at 250 uM measured up to 72 hrs by HPLC analysis; type: ADME; conditions: PBS buffer with glutathione (thiol reactivity); method in brief: as §1
[8] = Drug reactivity against cysteamine in pH 7.4 PBS buffer assessed as half life at 250 uM measured up to 72 hrs by HPLC-MS/MS analysis; type: ADME; conditions: PBS buffer with cysteamine (thiol reactivity); method in brief: as §1

solubility [1] | half-life at 250 µM [2] [min] | half-life at 250 µM [3] [min] | half-life at 250 µM [4] [min] | half-life at 250 µM [5] [min] | half-life at 250 µM [6] [min] | half-life at 250 µM [7] [min] | half-life at 250 µM [8] [min] | SMILES
Soluble | > 3000 | > 3000 | > 3000 | > 3000 | > 3000 | – | > 3000 | Fc1cc(C(F)(F)F)cc(C(F)(F)F)c1
Soluble | > 3000 | 1980 | > 3000 | > 3000 | 672 | 1890 | > 3000 | FC(F)(F)c1cc(S)cc(C(F)(F)F)c1
Soluble | < 1.02 | < 1.02 | < 1.02 | < 1.02 | < 1.02 | < 1.02 | < 1.02 | O=C(CBr)c1cc(C(F)(F)F)cc(C(F)(F)F)c1
Soluble | < 1.02 | < 1.02 | < 1.02 | < 1.02 | < 1.02 | < 1.02 | < 1.02 | C=CC(=O)Oc1cc(C(F)(F)F)cc(C(F)(F)F)c1

SMILES | solubility [1] | half-life at 250 µM [2] [min] | half-life at 250 µM [3] [min] | half-life at 250 µM [4] [min] | half-life at 250 µM [5] [min] | half-life at 250 µM [6] [min] | half-life at 250 µM [7] [min] | half-life at 250 µM [8] [min]
FC(F)(F)c1cc(N=C=S)cc(C(F)(F)F)c1 | Soluble | < 1.02 | < 1.02 | < 1.02 | 1.02 | < 1.02 | < 1.02 | < 1.02
